Like-named read-outs stand apart in the source and are kept apart here.
Assays:
HDAC8 [1] = target: T1, HDAC8 (Homo sapiens, UniProt Q9BY41); assay: HDAC enzyme activity assay; assay type: biochemical; conditions: for remaining activity at 50 µM: read-out: Residual HDAC8 activity at 50 μM
T1 sequence (Q9BY41 1-377): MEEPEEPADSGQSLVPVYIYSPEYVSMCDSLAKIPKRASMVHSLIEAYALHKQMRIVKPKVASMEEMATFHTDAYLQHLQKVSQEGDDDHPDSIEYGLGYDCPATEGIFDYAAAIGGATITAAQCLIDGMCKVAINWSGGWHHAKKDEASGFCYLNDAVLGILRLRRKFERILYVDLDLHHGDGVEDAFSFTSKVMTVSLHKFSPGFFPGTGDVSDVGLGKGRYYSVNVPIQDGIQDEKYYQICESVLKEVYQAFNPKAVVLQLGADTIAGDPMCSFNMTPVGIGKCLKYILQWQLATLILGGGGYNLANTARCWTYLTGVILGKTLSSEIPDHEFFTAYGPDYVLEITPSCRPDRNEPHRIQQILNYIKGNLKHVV
Method in brief: (§1)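 HDAC4 and HDAC8 were in-house recombinant enzymes. Each was preincubated with inhibitor, either a single 50 μM screen or serial dilutions, for 60 min at 30 °C in Tris-HCl pH 8.0/KCl/Pluronic buffer. Substrate was 20 μM Boc-Lys(trifluoroacetyl)-AMC for 60 min at 30 °C, stopped with 1.7 μM SATFMK, and developed with trypsin. AMC fluorescence was read at 350/450 nm and reported as residual activity or as IC50 from a four-parameter logistic fit.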

HDAC4 = HDAC4 (Homo sapiens, UniProt P56524); assay: HDAC enzyme activity assay; assay type: biochemical; conditions: for remaining activity at 50 µM: read-out: Residual HDAC4 activity at 50 μM
HDAC4, sequence (P56524 648-1057 limits assumed): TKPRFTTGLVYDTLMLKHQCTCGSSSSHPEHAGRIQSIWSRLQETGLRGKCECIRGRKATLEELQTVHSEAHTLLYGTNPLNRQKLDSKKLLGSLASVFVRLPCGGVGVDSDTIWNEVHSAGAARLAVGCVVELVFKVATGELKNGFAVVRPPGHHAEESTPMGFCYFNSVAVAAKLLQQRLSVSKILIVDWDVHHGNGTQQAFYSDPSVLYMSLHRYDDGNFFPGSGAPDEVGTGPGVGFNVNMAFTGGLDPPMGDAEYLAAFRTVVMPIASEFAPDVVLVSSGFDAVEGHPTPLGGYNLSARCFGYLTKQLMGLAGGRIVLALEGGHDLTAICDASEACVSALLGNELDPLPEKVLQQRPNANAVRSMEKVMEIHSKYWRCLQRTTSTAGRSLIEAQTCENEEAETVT
Method in brief: as §1

KCL-22 leukemia cells = assay: Differential Nuclear Staining; assay type: cell-based, human; conditions: for cell death at 100 μM: KCL22, DNS assay, 48 h
Method in brief: (§2)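 Cells were seeded at 10,000/well and exposed to test compound for 48 h at 1% (v/v) final DMSO. The first screen used a single concentration with controls in quadruplicate. Dose-response used 0.5–100 μM in triplicate. Controls: DMSO vehicle, hydrogen peroxide (positive), untreated (negative). Hoechst 33342 plus PI were added 2 h before automated imaging, and colocalised signal was scored as dead. […] Two-tailed t-test versus DMSO.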

CEM leukemia cells = assay: Differential Nuclear Staining; assay type: cell-based, human; conditions: 48 h; for CC50: Homo sapiens; for cell death at 100 μM: CEM, DNS assay
Method in brief: as §2

K-562 leukemia cells = assay: Differential Nuclear Staining; assay type: cell-based, human; conditions: for cell death at 100 μM: K562, DNS assay, 48 h; for CC50: Homo sapiens, K562, 48 h
Method in brief: as §2

HDAC8 [2] = target: T1, HDAC8; assay: Thermal shift assay; assay type: binding

| Molecule | IC50 (HDAC8 [1]) [µM] | IC50 (HDAC4) [µM] | remaining activity at 50 µM (HDAC4) [%] | remaining activity at 50 µM (HDAC8 [1]) [%] | also measured |
| --- | --- | --- | --- | --- | --- |
| O=C(CN1C(=O)SC(=Cc2ccccn2)C1=O)Nc1ccc([N+](=O)[O-])cc1 [Compound P16, 2-(2,4-dioxo-5-(pyridin-2-ylmethylene)thiazolidin-3-yl)-N-(4-nitrophenyl)acetamide] | > 50 | > 50 | 100 |  |  |
| O=C(CN1C(=O)SC(=Cc2ccccn2)C1=O)Nc1cccc(F)c1 [Compound P3, 2-(2,4-dioxo-5-(pyridin-2-ylmethylene)thiazolidin-3-yl)-N-(3-fluorophenyl)acetamide] | > 50 | > 50 | 100 | 53 |  |
| O=C(CN1C(=O)SC(=Cc2ccccn2)C1=O)Nc1c(F)cc(Br)cc1F [Compound P15, N-(4-bromo-2,6-difluorophenyl)-2-(2,4-dioxo-5-(pyridin-2-ylmethylene)thiazolidin-3-yl)acetamide] | > 50 | > 50 | 100 | 94 |  |
| O=C(CN1C(=O)SC(=Cc2ccccn2)C1=O)Nc1ccc(Cl)cc1C(F)(F)F [Compound P7, N-(4-chloro-2-(trifluoromethyl)phenyl)-2-(2,4-dioxo-5-(pyridin-2-ylmethylene)thiazolidin-3-yl)acetamide] | > 50 | > 50 | 100 | 61 |  |
| O=C(CN1C(=O)SC(=Cc2ccccn2)C1=O)Nc1ccc(Cl)c(Cl)c1 [Compound P8, N-(3,4-dichlorophenyl)-2-(2,4-dioxo-5-(pyridin-2-ylmethylene)thiazolidin-3-yl)acetamide] | > 50 | > 50 | 100 | 82 | cell death at 100 μM (KCL-22 leukemia cells): 29.22% cell death at 100 μM; CC50 (CEM leukemia cells): 36.9 ± 1.11 µM; cell death at 100 μM (K-562 leukemia cells): 40.28% cell death at 100 μM |
| O=C(CN1C(=O)SC(=Cc2ccccn2)C1=O)Nc1ccccc1Oc1ccccc1 [Compound P13, 2-(2,4-dioxo-5-(pyridin-2-ylmethylene)thiazolidin-3-yl)-N-(2-phenoxyphenyl)acetamide] | > 50 | > 50 | 100 | 91 |  |
| O=C(CN1C(=O)SC(=Cc2ccccn2)C1=O)Nc1cc(C(F)(F)F)ccc1Cl [Compound P9, N-(2-chloro-5-(trifluoromethyl)phenyl)-2-(2,4-dioxo-5-(pyridin-2-ylmethylene)thiazolidin-3-yl)acetamide] |  |  | 100 | 38 | Thermal shift (ΔT), stabilizing effect on HDAC8 (HDAC8 [2]): did not confer significant stability to the protein; cell death at 100 μM (KCL-22 leukemia cells): 6.54% cell death at 100 μM; cell death at 100 μM (CEM leukemia cells): 4.80% cell death at 100 μM; CC50 (K-562 leukemia cells): 102 ± 2.45 µM |
| O=C(CN1C(=O)SC(=Cc2ccccn2)C1=O)Nc1ccccc1F [Compound P2, 2-(2,4-dioxo-5-(pyridin-2-ylmethylene)thiazolidin-3-yl)-N-(2-fluorophenyl)acetamide] | > 50 | > 50 | 100 | 92 |  |
| O=C(CN1C(=O)SC(=Cc2ccccn2)C1=O)Nc1ccc(Br)cc1F [Compound P4, N-(4-bromo-2-fluorophenyl)-2-(2,4-dioxo-5-(pyridin-2-ylmethylene)thiazolidin-3-yl)acetamide] | > 50 | > 50 | 100 | 85 |  |
| COc1ccc(NC(=O)CN2C(=O)SC(=Cc3ccccn3)C2=O)cc1 [Compound P14, 2-(2,4-dioxo-5-(pyridin-2-ylmethylene)thiazolidin-3-yl)-N-(4-methoxyphenyl)acetamide] | > 50 | > 50 | 100 | 67 |  |
| 2-(2,4-dioxo-5-(pyridin-2-ylmethylene)thiazolidin-3-yl)-N-(4-methylisoxazol-3-yl)acetamide [Compound P18] |  |  |  |  | Residual HDAC8 activity at 50 μM (HDAC8 [1]; 50 μM): 99%; IC50 (HDAC8 [1]; read-out: HDAC8 IC50, triplicates, N=3): > 50 µM; Residual HDAC4 activity at 50 μM (HDAC4; 50 μM): 100%; IC50 (HDAC4; read-out: HDAC4 IC50, triplicates, N=3): > 50 µM |
| O=C(CN1C(=O)SC(=Cc2ccccn2)C1=O)Nc1ccc(F)cc1F [Compound P5, N-(2,4-difluorophenyl)-2-(2,4-dioxo-5-(pyridin-2-ylmethylene)thiazolidin-3-yl)acetamide] | > 50 | 50 | 59 | 80 | Thermal shift (ΔT), stabilizing effect on HDAC8 (HDAC8 [2]): did not confer significant stability to the protein |
| Cc1ccc(NC(=O)CN2C(=O)SC(=Cc3ccccn3)C2=O)cc1 [Compound P12, 2-(2,4-dioxo-5-(pyridin-2-ylmethylene)thiazolidin-3-yl)-N-(p-tolyl)acetamide] | 47 ± 1.1 |  | 100 | 75 | Thermal shift (ΔT), stabilizing effect on HDAC8 (HDAC8 [2]): did not confer significant stability to the protein; cell death at 100 μM (KCL-22 leukemia cells): 24.81% cell death at 100 μM; cell death at 100 μM (CEM leukemia cells): 38.67% cell death at 100 μM; cell death at 100 μM (K-562 leukemia cells): 39.42% cell death at 100 μM |
| O=C(CN1C(=O)SC(=Cc2ccccn2)C1=O)Nc1cccc(C(F)(F)F)c1 [Compound P6, 2-(2,4-dioxo-5-(pyridin-2-ylmethylene)thiazolidin-3-yl)-N-(3-(trifluoromethyl)phenyl)acetamide] | > 50 | > 50 | 100 | 82 |  |
| O=C(CN1C(=O)SC(=Cc2ccccn2)C1=O)Nc1ccccc1 [Compound P1, 2-(2,4-dioxo-5-(pyridin-2-ylmethylene)thiazolidin-3-yl)-N-phenylacetamide] | > 50 | > 50 | 100 | 89 |  |
| O=C(CN1C(=O)SC(=Cc2ccccn2)C1=O)Nc1ccc(F)cc1 [Compound P11, 2-(2,4-dioxo-5-(pyridin-2-ylmethylene)thiazolidin-3-yl)-N-(4-fluorophenyl)acetamide] | > 50 | > 50 | 100 |  |  |

The next lines start with results.

| IC50 (HDAC8 [1]) [µM] | IC50 (HDAC4) [µM] | remaining activity at 50 µM (HDAC4) [%] | remaining activity at 50 µM (HDAC8 [1]) [%] | Molecule | also measured |
| --- | --- | --- | --- | --- | --- |
| > 50 | > 50 | 100 | 64 | O=C(CN1C(=O)SC(=Cc2ccccn2)C1=O)Nc1ccc(Br)cc1 [Compound P22, N-(4-bromophenyl)-2-(2,4-dioxo-5-(pyridin-2-ylmethylene)thiazolidin-3-yl)acetamide] |  |
| > 50 | > 50 | 100 | 92 | O=C(CN1C(=O)SC(=Cc2ccccn2)C1=O)Nc1nccs1 [Compound P20, 2-(2,4-dioxo-5-(pyridin-2-ylmethylene)thiazolidin-3-yl)-N-(thiazol-2-yl)acetamide] |  |
| > 50 | > 50 | 100 | 54 | Cc1cnc(NC(=O)CN2C(=O)SC(=Cc3ccccn3)C2=O)s1 [Compound P21, 2-(2,4-dioxo-5-(pyridin-2-ylmethylene)thiazolidin-3-yl)-N-(5-methylthiazol-2-yl)acetamide] |  |
| > 50 | > 50 | 100 | 88 | Cc1ccc(NC(=O)CN2C(=O)SC(=Cc3ccccn3)C2=O)cc1Cl [Compound P17, N-(3-chloro-4-methylphenyl)-2-(2,4-dioxo-5-(pyridin-2-ylmethylene)thiazolidin-3-yl)acetamide] |  |
| > 50 | > 50 | 86 | 89 | O=C(CN1C(=O)SC(=Cc2ccccn2)C1=O)Nc1ccc(Br)c(Br)c1 [Compound P25, N-(3,4-dibromophenyl)-2-(2,4-dioxo-5-(pyridin-2-ylmethylene)thiazolidin-3-yl)acetamide] | CC50 (KCL-22 leukemia cells; Homo sapiens, KCL-22, 48 h): 82.2 ± 0.32 µM; CC50 (CEM leukemia cells): 39 ± 1.69 µM; CC50 (K-562 leukemia cells): 65.6 ± 1.13 µM |
| > 50 | > 50 | 85 | 54 | O=C(CN1C(=O)SC(=Cc2ccccn2)C1=O)Nc1ccccn1 [Compound P23, 2-(2,4-dioxo-5-(pyridin-2-ylmethylene)thiazolidin-3-yl)-N-(pyridin-2-yl)acetamide] |  |
| > 50 | > 50 | 100 | 68 | COc1cccc(NC(=O)CN2C(=O)SC(=Cc3ccccn3)C2=O)c1 [Compound P24, 2-(2,4-dioxo-5-(pyridin-2-ylmethylene)thiazolidin-3-yl)-N-(3-methoxyphenyl)acetamide] |  |
